# Reference: paper PMC6555264 (Infection and Drug Resistance, 2019)
# Several values for one entry are separate records, joined by “and”; a condition that tells them apart may be missing. Equal values may be shown once.
# Legend:
# A. baumannii [1] = assay: Broth microdilution MIC, alone and with AR-12; assay type: cell-based, Acinetobacter baumannii; settings: for MIC: strain 34299 (JMI Laboratories), drug alone; for fold reduction of MIC in the presence of 4 μg/ml of AR-12: MDR A. baumannii (2 out of 4 strains tested); for MIC (4 µg/ml AR-12): strain 34299, with 4 µg/ml AR-12
# In short: (§1)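 Colonies from Mueller-Hinton II agar (37°C, overnight) were suspended in PBS, sized by OD600 and diluted in CAMHB, giving a final inoculum of 5×10^5 CFU/ml. Single-drug MICs: 96-well round-bottom plates, static 37°C for 18–24 h, growth scored visually. Checkerboard: twofold polymyxin B or colistin (0.13–64 or 128 μg/ml) against twofold test compound (1–64 or 128 μg/ml; DMSO stock), incubated 16–20 h.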
# B. mallei = assay type: cell-based, Burkholderia mallei
# B. pseudomallei = assay type: cell-based, Burkholderia pseudomallei
# Enterobacter cloacae = assay type: cell-based
# K. pneumoniae [2] = assay: Broth microdilution MIC, alone and with AR-12; assay type: cell-based, Klebsiella pneumoniae; settings: for MIC: drug alone; for MIC (4 µg/ml AR-12): with 4 µg/ml AR-12
# In short: as §1
# Proteus mirabilis = assay type: cell-based
# Providencia stuartii = assay type: cell-based
# Serratia marcescens = assay type: cell-based
# [3] = test system: panel of MDR Gram-negative pathogenic bacterial strains; assay: Broth dilution MIC, whole panel; assay type: cell-based; settings: for fold reduction of MIC in the presence of AR-12: certain polymyxin-resistant Gram-negative bacterial strains
# In short: as §1
# [4] = test system: A. baumannii strains and K. pneumoniae strains; assay: Dansyl polymyxin permeability assay; assay type: cell-based; settings: increasing concentrations of AR-12; depending on the strain; DP 0.6 μM
# In short: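 Log-phase cells (overnight culture subcultured 1:100 for 2–3 h) were pelleted at 0.5 OD-equivalent and resuspended in 1 ml of 5 mM HEPES at room temperature. Fluorescence was read at room temperature (ex 320, em 500 nm), with cell-free wells subtracted. Two or more repeats.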
# [5] = test system: A. baumannii and K. pneumoniae strains; assay: N-phenyl-1-naphthylamine; assay type: cell-based; settings: AR-12 4 μg/ml and 8 μg/ml
# In short: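 Cell suspensions were prepared as for the dansyl polymyxin assay (log phase, in 5 mM HEPES). Cells were added at 1:4 to a HEPES/NPN/test compound mix, in triplicate. Fluorescence was read at room temperature (ex 355, em 405 nm), with cell-free wells subtracted. Two or more independent repeats.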
# [6] = Pharmacokinetic study in mice, oral; assay type: in vivo, Balb/c mice
# In short: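 Female Balb/c mice received a single oral dose of test compound at 80 mg/kg, formulated at 8 mg/mL in 10% Solutol HS 15. Plasma was sampled at 0, 0.5, 1, 2, 4, 8, 10 and 24 h, with 3 mice per time point. Drug levels were quantified by HPLC.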
# [7] = Maximum tolerated dose in mice; assay type: in vivo; settings: p.o.
# Protein binding in mice = assay type: in vitro ADME
# cyclooxygenase 2 (COX-2) = settings: eukaryotic host; cited from earlier work
# Francisella strains = settings: cited from earlier work
# [8] = test system: Francisella tularensis and F. novicida in THP-1 macrophages; settings: cited from earlier work
# [9] = test system: ampicillin and kanamycin-resistant E. coli strain; settings: laboratory-generated ampicillin and kanamycin-resistant E. coli; cited from earlier work
# [10] = test system: MDR clinical isolate of N. gonorrhoeae; settings: cited from earlier work
# A. baumannii [11] = assay: Bacterial growth assay; assay type: cell-based, Acinetobacter baumannii
# In short: (§2)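 Cultures were grown overnight (~16 h) in CAMHB at 37°C with shaking, then subcultured 1:100 for 2–3 h to log phase. 5×10^5 CFU/ml were dispensed into CAMHB wells holding preset drug concentrations, in triplicate. Plates were shaken at 37°C, with OD600 read automatically every 15 min for 24 h. Two or more independent repeats.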
# K. pneumoniae [12] = assay: Bacterial growth assay; assay type: cell-based, Klebsiella pneumoniae
# In short: as §2
# [13] = strain 30835 (JMI Laboratories)
Compound,MIC (A. baumannii [1]) [µg/mL],MIC (B. mallei) [µg/mL],MIC (B. pseudomallei) [µg/mL],MIC (K. pneumoniae [2]; strain 0010 (CDC)) [µg/mL],MIC (K. pneumoniae [2]; strain 101434 (USAMRIID)) [µg/mL],MIC (K. pneumoniae [2]; strain 101522 (USAMRIID)) [µg/mL],MIC (K. pneumoniae [2]; strain 101783 (USAMRIID)) [µg/mL],MIC (Proteus mirabilis) [µg/mL],MIC (Providencia stuartii) [µg/mL],MIC (Serratia marcescens) [µg/mL],fold reduction of MIC in the presence of 4 μg/ml of AR-12 (A. baumannii [1]),MIC (4 µg/ml AR-12) (A. baumannii [1]) [µg/mL],MIC (4 µg/ml AR-12) (K. pneumoniae [2]; strain 0010) [µg/mL],MIC (K. pneumoniae [2]; [13]) [µg/mL],MIC (4 µg/ml AR-12) (K. pneumoniae [2]; strain 30835) [µg/mL],MIC (4 µg/ml AR-12) (K. pneumoniae [2]; strain 101434) [µg/mL],MIC (4 µg/ml AR-12) (K. pneumoniae [2]; strain 101783) [µg/mL],MIC (4 µg/ml AR-12) (Proteus mirabilis),MIC (4 µg/ml AR-12) (Providencia stuartii) [µg/mL],MIC (4 µg/ml AR-12) (Serratia marcescens),also measured
NCC(=O)Nc1ccc(-n2nc(C(F)(F)F)cc2-c2ccc3c(ccc4ccccc43)c2)cc1 [AR-12],>128,>128,>128,>64,>64,>64,>64,>64,>64,>64,,,,,,,,,,,"MIC (Enterobacter cloacae): >64 µg/mL; lowest AR-12 concentration at which the potentiating activity was observed for majority of the MDR strains ([3]; combination with polymyxin B or colistin): 4 µg/mL; MIC of AR-12 alone ([3]; panel of MDR pathogens, tested upto 64 µg/ml): > 64 µg/mL; enhancement of dansyl polymyxin B (DP) fluorescence [4]: 25–50 fold; effect on NPN fluorescence (outer membrane permeability) [5]: increased the fluorescence of NPN; bioavailability [6]: poor; AUC (0–24 hrs) ([6]; 80 mg/kg, p.o., q.d.): 41400 ng·h/mL; Cmax ([6]; 80 mg/kg, p.o., q.d.): 2100 ng/mL; Tmax ([6]; 80 mg/kg, p.o., q.d.): 10 h; plasma levels sustained over a 24 hrs period ([6]; 80 mg/kg, p.o., q.d.): 1.5–2.1 μg/mL and ~ 2 μg/mL; maximum tolerated dose [7]: 100 mg/kg; protein bound (Protein binding in mice): 99%; COX-2 inhibitory activities (cyclooxygenase 2 (COX-2)): devoid of cyclooxygenase 2 (COX-2) inhibitory activities; direct antibacterial activity (Francisella strains): did not have any direct antibacterial activity; intracellular survival of bacteria in macrophages [8]: inhibit the intracellular survival; bacterial growth [9]: significantly inhibited the growth; bacterial proliferation [10]: reduced the proliferation"
colistin,>64,,,8,>64,>64,>64,>64,>64,>64,4–16 fold,4,8,>64,16,16,1,>64 µg/mL,>64,>64 µg/mL,"MIC (4 µg/ml AR-12) (Enterobacter cloacae): 16 µg/mL; fold reduction of MIC in the presence of 4 μg/ml of AR-12 (K. pneumoniae [2]; MDR K. pneumoniae (polymyxin B 7 out of 7, colistin 5 out of 7 strains tested)): 4–60 fold; MIC (4 µg/ml AR-12) (K. pneumoniae [2]; strain 101522): 8 µg/mL; fold reduction of MIC in the presence of AR-12 [3]: 4–60 fold; colistin concentration giving growth inhibition (A. baumannii [11]; MDR A. baumannii 34299, colistin alone): > 32 µg/mL; colistin concentration giving growth inhibition (A. baumannii [11]; MDR A. baumannii 34299, in the presence of 4 μg/ml AR-12): 1 µg/mL; colistin concentration giving growth inhibition (A. baumannii [11]; polymyxin sensitive ATCC A. baumannii 19606, colistin alone): 0.5 µg/mL; colistin concentration giving growth inhibition (A. baumannii [11]; polymyxin sensitive ATCC A. baumannii 19606, in the presence of 4 μg/ml AR-12): 0.015 µg/mL; colistin concentration giving growth inhibition (K. pneumoniae [12]; MDR K. pneumoniae 30835, colistin alone): 8 µg/mL; colistin concentration giving growth inhibition (K. pneumoniae [12]; MDR K. pneumoniae 30835, in the presence of 4 μg/ml AR-12): 1 µg/mL; colistin concentration giving growth inhibition (K. pneumoniae [12]; polymyxin sensitive ATCC K. pneumoniae 13833, colistin alone): 2 µg/mL; colistin concentration giving growth inhibition (K. pneumoniae [12]; polymyxin sensitive ATCC K. pneumoniae 13833, in the presence of 4 μg/ml AR-12): 0.125 µg/mL"
polymyxin B,16,128,>128,2,64,64,>64,>64,>64,>64,4–16 fold,≤2,2,128,≤2,16,2,64 µg/mL and >64 µg/mL,>64,>64 µg/mL and 64 µg/mL,MIC (4 µg/ml AR-12) (B. mallei): 128 µg/mL; MIC (4 µg/ml AR-12) (B. pseudomallei): >128 µg/mL; fold reduction of MIC in the presence of AR-12 [3]: 4–60 fold
